Experimental data: paper PMC3690702 (Nuclear medicine and biology, 2010)
Read-outs that look alike come from different tables or passages of the source. Values belong to the compound of their own block, whether it stands above or below them.

Legend:
[1] = tested on: BCRP; conditions: cited from earlier work
[2] = Stability testing in formulation solution for i.v. injection; format: physicochemical; conditions: at least 2 h at room temperature; 0.9% aq. saline/ethanol/polyethylene glycol 300; HPLC system A
[3] = format: in vivo, mice; conditions: for total plasma radioactivity recovered in SPE fraction 3 (MeOH) / percentage of unchanged [11C]-1 in mouse plasma / Blood concentration, 25 min: n=1; for percentage of unchanged [11C]-1 in mouse plasma: 25 min after tracer injection; for percentage of total brain radioactivity in the form of unchanged [11C]-1: brain tissue extract, HPLC system A; for Blood concentration, 25 min: total radioactivity; for mean brain-to-plasma ratio of unchanged [11C]-1, fold higher compared to wild-type animals: 25 min, p=0.0495; for Kp at 25 min: mouse, brain and plasma, intravenous, Brain-plasma ratio of unchanged [11C]-1, 25 min, mean±SD
Procedure, shortened: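 Female mice, 25-30 g, one per genotype, given radiotracer i.v. At 25 min: cardiac blood into heparin, spun 3,000×g, 5 min, 21°C, for plasma. Blood and plasma weighed, gamma-counted (cross-calibrated with PET), decay-corrected, %ID/g. Plasma spiked with unlabelled carrier, acidified, run through tC18 SPE (H2O wash, MeOH elution). H2O and MeOH fractions went to reversed-phase HPLC (pH 5.0, 35°C) and Aminex HPLC, UV 227 nm. Brain homogenised in saline, CH3CN-extracted, supernatant HPLC.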

[4] = Small-animal PET imaging of [11C]-1 in wild-type and transporter knockout mice; format: in vivo; conditions: for Brain AUC / Brain-blood ratio, 25 min / Brain concentration, 25 min: total radioactivity, mean±SD; for Brain AUC: 0-60 min; for Brain AUC / Brain concentration, 25 min: n=3; for AUC of brain TACs, fold higher compared to wild-type animals: p=0.0495
Procedure, shortened: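 Female mice, 25-30 g, three per genotype. Isoflurane 2.5% to induce, 1.5-2% by mask to maintain, warmed to about 38°C. About 0.1 mL radiotracer (28±16 MBq) into the lateral tail vein. Whole-brain PET TACs as %ID/g; AUC from zero to the last time point. Brain %ID/g at 25 min divided by whole-blood %ID/g from a separate group (one mouse per genotype) gives brain-blood ratio. Mean±SD; Mann-Whitney U versus wild-type.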

[5] = Stability testing in mouse plasma in vitro; format: in vitro ADME; conditions: 37°C, 30 min, SPE/HPLC
Procedure, shortened: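 Citrated mouse plasma (0.5 mL) mixed with 20 µL formulated radiotracer (about 40 MBq). Held 30 min at 37°C in a shaking water bath. Then C18 solid-phase extraction: acidified load, H2O wash, MeOH elution. Fractions analysed by radio-HPLC, reversed-phase column, CH3CN/MeOH/NH4OAc pH 5.0, UV 227 nm, to find the polar labelled species.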

[6] = rats; time course of a 1 h PET scan; cited from earlier work
[7] = Bcrp1(−/−) mice, 25 min after injection
[8] = Mdr1a/b(−/−) mice, 25 min after injection
[9] = wild-type mice, 25 min after injection

Structure (SMILES): COC(=O)c1ccc(C(=O)Nc2ccc(CCN3CCc4cc(OC)c(OC)cc4C3)cc2)cc1NC(=O)c1ccc2ccccc2n1 [Compound 1, Methyl 4-((4-(2-(6,7-dimethoxy-1,2,3,4-tetrahydroisoquinolin-2-yl)ethyl)phenyl)amino-carbonyl)-2-(quinoline-2-carbonylamino)benzoate]
- selectivity for inhibition of BCRP over P-gp ([1]; in vitro transport assays): approximately 500 fold
- IC50 ([1]; read-out: half-maximum inhibitory concentration (IC50), BCRP-mediated transport of mitoxantrone, topotecan-resistant MCF-7 breast cancer cells): 60 nM

- stability in formulation solution for i.v. injection [2]: 100%
- total plasma radioactivity recovered in SPE fraction 3 (MeOH) [3, 7]: 19%
- percentage of unchanged [11C]-1 in mouse plasma ([3]; Bcrp1(−/−) mice): 14%
- percentage of total brain radioactivity in the form of unchanged [11C]-1 [3, 7]: 25%
- Blood concentration, 25 min ([3]; Bcrp1(−/−) mice): 2.3 %ID/g
- mean brain-to-plasma ratio of unchanged [11C]-1, fold higher compared to wild-type animals ([3]; Mdr1a/b(−/−) mice): 4.8 fold
- total plasma radioactivity recovered in SPE fraction 3 (MeOH) [3, 8]: 28%
- percentage of unchanged [11C]-1 in mouse plasma ([3]; Mdr1a/b(−/−) mice): 17%
- percentage of total brain radioactivity in the form of unchanged [11C]-1 [3, 8]: 62%
- Blood concentration, 25 min ([3]; Mdr1a/b(−/−) mice): 2.5 %ID/g
- mean brain-to-plasma ratio of unchanged [11C]-1, fold higher compared to wild-type animals ([3]; Mdr1a/b(−/−)Bcrp1(−/−) mice): 10.3 fold
- total plasma radioactivity recovered in SPE fraction 3 (MeOH) ([3]; Mdr1a/b(−/−)Bcrp1(−/−) mice, 25 min after injection): 18%
- percentage of unchanged [11C]-1 in mouse plasma ([3]; Mdr1a/b(−/−)Bcrp1(−/−) mice): 11%
- Blood concentration, 25 min ([3]; Mdr1a/b(−/−)Bcrp1(−/−) mice): 1.8 %ID/g
- total plasma radioactivity in the form of unchanged parent ([3]; mouse plasma extracts, 25 min after injection, range over the 4 mouse types): 11-17%
- Kp at 25 min ([3]; Bcrp1(−/−) mice): 2.1 ± 0.1
- Kp at 25 min ([3]; Mdr1a/b(−/−) mice): 8.6 ± 1.6
- Kp at 25 min ([3]; Mdr1a/b(−/−)Bcrp1(−/−) mice): 18.3 ± 3.7
- Kp at 25 min ([3]; wild-type mice): 1.8 ± 0.1
- total plasma radioactivity recovered in SPE fraction 3 (MeOH) [3, 9]: 25%
- percentage of unchanged [11C]-1 in mouse plasma ([3]; wild-type mice): 13%
- percentage of total brain radioactivity in the form of unchanged [11C]-1 [3, 9]: 12%
- Blood concentration, 25 min ([3]; wild-type mice): 2.1 %ID/g
- Brain AUC ([4]; Bcrp1(−/−) mice): 3.1±0.2 h·%ID/g
- Brain-blood ratio, 25 min ([4]; Bcrp1(−/−) mice): 1.6±0.1
- Brain concentration, 25 min ([4]; Bcrp1(−/−) mice): 3.5±0.2 %ID/g
- AUC of brain TACs, fold higher compared to wild-type animals ([4]; Mdr1a/b(−/−) mice): 1.3 fold
- Brain AUC ([4]; Mdr1a/b(−/−) mice): 3.6±0.6^† h·%ID/g
- Brain-blood ratio, 25 min ([4]; Mdr1a/b(−/−) mice): 1.7±0.3
- Brain concentration, 25 min ([4]; Mdr1a/b(−/−) mice): 4.2±0.8 %ID/g
- Brain AUC ([4]; Mdr1a/b(−/−)Bcrp1(−/−) mice): 5.1±0.9^† h·%ID/g
- Brain-blood ratio, 25 min ([4]; Mdr1a/b(−/−)Bcrp1(−/−) mice): 3.2±0.6
- Brain concentration, 25 min ([4]; Mdr1a/b(−/−)Bcrp1(−/−) mice): 5.8±1.2 %ID/g
- AUC of brain TACs, fold higher compared to wild-type animals ([4]; triple knockout (Mdr1a/b(−/−)Bcrp1(−/−)) mice): 1.8 fold
- Brain AUC ([4]; wild-type mice): 2.8±0.2 h·%ID/g
- Brain-blood ratio, 25 min ([4]; wild-type mice): 1.5±0.1
- Brain concentration, 25 min ([4]; wild-type mice): 3.2±0.2 %ID/g
- total radioactivity degraded to an unidentified polar radiolabelled species [5]: > 98%
Structure (SMILES): COc1cc2c(cc1OC)CN(CCc1ccc(NC(=O)c3ccc(C(=O)O[11CH3])c(NC(=O)c4ccc5ccccc5n4)c3)cc1)CC2 [[^11C]-1, [^11C]Methyl 4-((4-(2-(6,7-dimethoxy-1,2,3,4-tetrahydroisoquinolin-2-yl)ethyl)phenyl)amino-carbonyl)-2-(quinoline-2-carbonylamino)benzoate]

Structure (SMILES): COc1cc2c(cc1OC)CN(CCc1ccc(NC(=O)c3cc(OC)c(OC)cc3NC(=O)c3cnc4ccccc4c3)cc1)CC2 [tariquidar]
- metabolism in vivo [6]: hardly metabolized
